Screens deposited in PubChem BioAssay by several laboratories.
DAX1 inh-1 – inhibitors of DAX1 repression of SF-1 activated StAR promoter | HEK293T StAR-luciferase reporter, SF-1/DAX-1 repression relief | inhibition, % at 6.8 µM | 1.1% of 370,000 active | AID 652010;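 active means inhibition above the mean over all tested compounds plus 3 SD, cut at about 3.6% in these data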;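 further: 0% = DAX-1 cells with DMSO and 100% = cells lacking DAX-1 with DMSO; higher inhibition means more luminescence from relief of DAX-1 repression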
NR2E3 ag-1 – activates human NR2E3 receptor | inhibition of corepressor binding, % at 3.98 µM | 0.35% of 360,000 active | AID 602229 | Q9Y5X4 | CHO-S Gal4-NCOR/VP16-NR2E3 two-hybrid, luciferase;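 active means inhibition above the mean of all tested compounds plus 3 SD, cut at about 70% in these data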;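 further: 0% = DMSO with NR2E3 transfected cells and 100% = cells lacking NR2E3 construct; higher means lower luciferase signal from less NR2E3 corepressor binding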
SMARCA2 activ – activators of SMARCA2 function | MG213 cells, MMTV-luciferase reporter, dexamethasone, overnight | 1% of 370,000 active | activation, % at 9.1 µM; in the data active means activation above about 7.8%;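 further: 0% = vehicle wells and 100% = reference activator wells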
JMJD2C inh – inhibitors of human GASC-1 (JMJD2C) demethylase; AID 2099; 0.069% of 330,000 active; GST-JMJD2C(1-420) H3K9me3 demethylation, DELFIA europium; inhibition, % at 2.35 µM;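 active means more than half of a compound's replicate wells show inhibition beyond 50%, single wells judged on their own value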;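 further: signal counts dimethyl H3K9 product captured on neutravidin plate; 0% = median of DMSO wells and 100% = 0.3 times that DMSO median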
DAX1 inh-2 – NR0B1 (DAX1) inhibition | P51843 | HEK293 Gal4-DAX1 luciferase reporter, luminescence | 0.99% of 340,000 active | inhibition, % at 6.75 µM | AID 504766;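 active means inhibition above the mean over all tested compounds plus 3 SD, cut at about 4.2% in these data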;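 further: 0% = DAX1-transfected cells with DMSO and 100% = empty-vector control cells with DMSO; inhibition shows as a rise in luminescence from relieved DAX1 repression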
NR2E3 ag-2 – activates human photoreceptor nuclear receptor NR2E3; Q9Y5X4; GST-NR2E3/biotin-RetCOR TR-FRET, 1536-well; inhibition of corepressor binding, % at 4.78 µM; 0.12% of 320,000 active; AID 2300;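 active means percent inhibition above the cutoff of mean plus 3 SD of all tested compounds, set per screening campaign, cut at about 20% in these data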;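 further: 0% = DMSO wells and 100% = biotin wells as full block of FRET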
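Format: 1536-well format; test system: GST-NR2E3 and biotin-RetCOR proteins; read-out basis: percent inhibition of TR-FRET ratio; timing: 5 h incubation at 4 °C; detection: time-resolved FRET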
DAX1 inh confirm – NR0B1 (human) inhibition, confirmation; shares compounds with DAX1 inh-1; HEK293T StAR-promoter luciferase reporter, SF-1/DAX-1 repression; inhibition, % at 6.8 µM; 87% of 2,400 active; AID 652134;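 active means inhibition above the average of every tested compound plus 3 SD, cut at about 3.8% in these data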;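 further: 0% = DAX-1 cells with DMSO and 100% = no DAX-1 control cells with DMSO; active compounds raise luminescence by relieving repression of the StAR reporter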
Target sequence (P51843 whole entry, looked up): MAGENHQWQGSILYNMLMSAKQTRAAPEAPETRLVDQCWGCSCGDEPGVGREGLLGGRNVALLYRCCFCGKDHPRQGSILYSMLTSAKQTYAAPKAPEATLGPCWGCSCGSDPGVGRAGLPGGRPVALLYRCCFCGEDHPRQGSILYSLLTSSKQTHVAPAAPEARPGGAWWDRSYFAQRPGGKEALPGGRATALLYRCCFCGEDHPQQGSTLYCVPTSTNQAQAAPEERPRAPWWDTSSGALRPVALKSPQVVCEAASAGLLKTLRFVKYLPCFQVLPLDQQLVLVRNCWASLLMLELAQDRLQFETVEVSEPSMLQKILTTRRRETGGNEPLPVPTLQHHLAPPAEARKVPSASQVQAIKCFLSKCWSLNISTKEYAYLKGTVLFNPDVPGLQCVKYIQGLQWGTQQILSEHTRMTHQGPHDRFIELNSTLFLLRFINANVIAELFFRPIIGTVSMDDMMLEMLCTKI
SF1 mutant ctr – counter-screen for DAX1 inhibitors: nonselective inhibitors with SF-1 AF2 mutant; shares compounds with DAX1 inh-1; HEK293 StAR-luciferase, luminescence; inhibition, % at 6.8 µM; 78% of 2,400 active;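 active means inhibition above the mean of all tested compounds plus 3 SD, cut at about 3% in these data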;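 further: 0% = DAX-1 transfected cells with DMSO and 100% = cells without DAX-1 with DMSO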
* = called active by the depositor; · = not tested or not shown. Hits are enriched below; roughly 3.2% of the tested compounds scored in any of these assays.

SMILES | DAX1 inh-1 | NR2E3 ag-1 | SMARCA2 activ | JMJD2C inh | DAX1 inh-2 | NR2E3 ag-2 | DAX1 inh confirm | SF1 mutant ctr
CC(Oc1ccc(Cl)cc1Cl)C(=O)NNC(=O)c1cccnc1 (stereo not given) | 2 | -38 | -1 | 13 | 0 | 0 | · | ·
Cc1nc2cc(NC(=O)N3c4ccccc4CC3C)ccc2n1C (stereo not given) | 6.0* | -116 | 5 | 15 | 0 | -1 | 18* | 7.7*
Cc1ccc(NC(=O)Nc2ccc3c(c2)nc(C)n3C)cc1 | 6.4* | -163 | 7 | 5 | -1 | 2 | 16* | 7.2*
CC(C)c1cc(O)c(-c2ccccc2)c(=O)n1-c1ccc(Cl)cc1 | 0 | 6 | -5 | 0 | 1 | -1 | · | ·
Cc1ccc2nc(SCC(=O)N3CCCC3)[nH]c2c1 | 4.8* | -121 | 7 | 24 | 3 | 2 | 12* | 6.1*
Cc1ccc(-c2nnc(SCC(=O)NNC(=S)Nc3ccccc3)n2C2CCCCC2)cc1 | 0 | · | -4 | · | · | · | · | ·
O=C(/C=C/Nc1ccccc1F)c1cccs1 | 5.7* | -152 | 6 | 5 | 0 | 1 | 15* | 7.8*
O=C(CC1SC(N2CCCC2)=NC1=O)Nc1ccc(C(=O)Nc2ncccc2O)cc1 (stereo not given) | 25* | -11 | 0 | -2 | 3 | -5 | 40* | 22*
COC[C@@H]1CCCN1c1ccc2c(c1)O[C@H]1CCN(C1)S2(=O)=O | 0 | · | -2 | · | · | · | · | ·
O=C(/C=C/Nc1ccc(F)cc1F)c1ccc(Br)cc1 | 1 | -129 | 2 | 7 | · | 0 | · | ·
O=C(OC12CCCN(C1)/C(=C/c1ccccc1)C2)c1ccc(Cl)cc1 (stereo not given) | -1 | · | -1 | · | · | · | · | ·
CCOC(=O)C(=O)NNc1ccccc1OC | 0 | 17 | -4 | -4 | 0 | 0 | · | ·
Fc1ccc(Nc2ccc3ccccc3n2)c(F)c1 | 9.7* | -174 | 6 | -1 | -2 | -1 | 14* | 9.4*
c1ccc2c(C3=NNC(=NC4CC4)SC3)c[nH]c2c1 | 7.0* | -150 | 4 | -10 | 0 | 0 | 19* | 7.1*
CCOc1ccc(C=NNC(=O)c2cc(-c3ccc(Cl)cc3)n[nH]2)cc1 | -4 | · | -1 | · | · | · | · | ·
COc1cccc(-c2nnc(SCC(=O)Nc3cccc4ccccc34)n2Cc2ccco2)c1 | -2 | · | -4 | · | · | · | · | ·
CCCCCCCCN1C(=O)[C@@H](CC(=O)NCC2CCCCC2)C[C@@]2(C(=O)OC)C1=C[C@H](C(C)C)O[C@@H]2C1CC1 | 1 | · | -3 | · | · | · | · | ·
Cc1ccc2c(CN3CCC(C)CC3)cc(=O)oc2c1C | 1 | -65 | 1 | -4 | 0 | · | · | ·
Cc1nc2ccc(NC(=O)c3ccccc3)cc2s1 | 2 | -84 | 4 | 5 | 3 | -1 | · | ·
Cc1ccc(S(=O)(=O)N2CCC(C(=O)NCc3cccs3)CC2)cc1 | -1 | · | -1 | · | · | · | · | ·
Cc1ccc(Nc2nc3ccccc3s2)cc1 | 4.7* | -158 | 6 | 4 | 3 | -2 | 15* | 7.3*
CCN(C[C@H]1N[C@@](C)(C(=O)OC)[C@H]2C(=O)N(Cc3ccccc3)C(=O)[C@@H]12)C(=O)COC | 5.9* | 21 | 1 | · | 0 | · | 0 | 0
Cc1[nH]c2ccccc2c1CCC(N)=O | -1 | -17 | -2 | -10 | 1 | 2 | · | ·
CCOc1ccc(C(=O)O/N=C(\N)c2ccccn2)cc1OCC | 6.3* | -58 | 7 | 9 | 1 | 2 | 3 | 4.5*
CCOc1cc(N2CCOCC2)c(OCC)cc1NC(=O)Cn1nc(C)c([N+](=O)[O-])c1C | 4.7* | 10 | -3 | 1 | -1 | 5 | 2 | 1
COc1ccc(/C=C/c2cc(O)cc(O[C@@H]3O[C@H](CO)[C@@H](O)[C@H](O)[C@H]3O)c2)cc1O | 5.2* | -45 | -2 | · | · | · | 13* | 7.4*
